The values that follow come from paper PMC3947313 (Journal of neurochemistry, 2013).

Data set [1] has as its target double phospho-peptide containing pT202pY204 derived from the ERK activation loop.
The target in data set [2] is double-phosphorylated ERK2-pT202pY204 protein (UniProt P28482).
Data set [3] has as its target double phospho-peptide containing pT202pY204 derived from the ERK activation loop. The source holds these as a separate data set.
In data set [4] the target is double-phosphorylated ERK2-pT202pY204 protein (UniProt P28482). This is another data set of the same source.
For data set [5], the system named is p38-derived phospho-peptide. In words: Activity of STEP variants toward the p38-derived phospho-peptide. It counts as biochemical. The settings on record: STEP mutant compared to wild-type STEP; stated as 'all substrates'. The method, boiled down: (§1)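 Synthetic, HPLC-purified Tyr(P)-containing peptides were dephosphorylated at 37°C in 50 mM succinic buffer (pH 6.0), 1 mM EDTA and 2 mM DTT, ionic strength 0.15 M (NaCl). Released phosphate was measured with BIOMOL Green at 620 nm. Hydrolysis was also followed continuously by tyrosine fluorescence (excitation 280 nm, emission 305 nm). Michaelis-Menten fits gave kinetic parameters (mean ± standard error).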

Data set [6] has as its system ERK2-pT202pY204. In words: Enzyme-coupled. The note with it: STEP variant compared to wild-type STEP; pH 7.0, 25°C. It counts as biochemical. The procedure, abridged: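 Phospho-ERK2 protein was prepared using ERK2 and MEK1 expression plasmids. Initial rates were fitted to Michaelis-Menten for Km and kcat. At substrate << Km, kcat/Km came from first-order progress-curve fitting. Values are mean ± standard error.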

Data set [7] relates to ERK pT202pY204 phospho-peptide. It counts as biochemical. The settings on record: STEP mutant compared to wild-type STEP; 37°C, pH 6.0. The method, boiled down:
as §1

Data set [8] in a line: Activity of STEP variants toward pNPP. The class given is biochemical. The note with it: STEP mutant compared to wild-type STEP; stated as 'all substrates'. The method, boiled down: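 Phosphatase variants hydrolysed pNPP at 37°C in 50 mM succinic buffer (pH 6.0) with 1 mM EDTA, 2 mM DTT and ionic strength adjusted to 0.15 M with NaCl. Reactions were stopped with 1 M NaOH and read at 405 nm. Kinetic parameters came from Michaelis-Menten fits, reported as mean ± standard error.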

As for “STEP K463Q (from UniProt P54829 1-565) (enzyme)”, the activity toward the phospho-ERK peptide, decrease against wild-type STEP in data set [1] was above 4 fold. For the same molecule, the activity toward the phospho-ERK protein, decrease against wild-type STEP in data set [2] is above 4 fold.

Molecule “STEP F311A (from UniProt P54829 1-565) (enzyme)” displayed an activity toward the ERK phospho-peptide, decrease against wild-type STEP in data set [3] of 2 fold.

For “HePTP S23E (from UniProt P35236 1-360) (enzyme)”, in data set [4], the activity toward phospho-ERK, decrease against wild-type HePTP came to 3 fold.

B1: T541A: STEP Q-loop mutant T541A (protein, UniProt P54829 1-565, looked up, variant T541A)
Tyrosine-protein phosphatase …: MNYEGARSERENHAADDSEGGALDMCCSERLPGLPQPIVMEALDEAEGLQDSQREMPPPPPPSPPSDPAQKPPPRGAGSHSLTVRSSLCLFAASQFLLACGVLWFSGYGHIWSQNATNLVSSLLTLLKQLEPTAWLDSGTWGVPSLLLVFLSVGLVLVTTLVWHLLRTPPEPPTPLPPEDRRQSVSRQPSFTYSEWMEEKIEDDFLDLDPVPETPVFDCVMDIKPEADPTSLTVKSMGLQERRGSNVSLTLDMCTPGCNEEGFGYLMSPREESAREYLLSASRVLQAEELHEKALDPFLLQAEFFEIPMNFVDPKEYDIPGLVRKNRYKTILPNPHSRVCLTSPDPDDPLSSYINANYIRGYGGEEKVYIATQGPIVSTVADFWRMVWQEHTPIIVMITNIEEMNEKCTEYWPEEQVAYDGVEITVQKVIHTEDYRLRLISLKSGTEERGLKHYWFTSWPDQKTPDRAPPLLHLVREVEEAAQQEGPHCAPIIVHCSAGIGRTGCFIATSICCQQLRQEGVVDILKTTCQLRQDRGGMIQACEQYQFVHHVMSLYEKQLSHQSPE
Regarding B1, the “decrease of activity toward phospho-p38 peptide” value in data set [5] came to 2 fold. Besides, the “decrease of kcat/Km (activity) toward phospho-ERK protein” value in data set [6] was 2 fold. Besides, the “decrease of activity toward phospho-ERK peptide” value in data set [7] was 2 fold. In addition, the “decrease of activity toward pNPP” value in data set [8] is listed as 2 fold.
